≈ marks a conversion by molar mass, not a printed value.
Tests used:
Assay type in all cases: functional
Pseudomonas aeruginosa [1] = assay: Antimicrobial activity against Pseudomonas aeruginosa isolate 16 obtained from cystic fibrosis patients after 16 to 20 hrs by broth microdilution method in presence of 120 uM carbonyl cyanide m-chlorophenyl-hydrazone
How it was run: (§1)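 CLSI broth microdilution in Mueller-Hinton broth with CCCP added from a 10 mM DMSO stock to 120 μM final, alongside 2-fold serial antibiotic dilutions. Inoculum from starter cultures grown to OD600 0.5. MIC is the lowest concentration preventing growth after 16-20 h at 37°C. Triplicate.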

Pseudomonas aeruginosa [2] = assay: Antimicrobial activity against Pseudomonas aeruginosa isolate 12 obtained from cystic fibrosis patients after 16 to 20 hrs by broth microdilution method
How it was run: (§2)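 CLSI broth microdilution: 2-fold serial antibiotic dilutions in Mueller-Hinton broth, inoculated with about 10^4 cells per 100 μl from starter cultures grown to OD600 0.5. MIC is the lowest concentration preventing growth after 16-20 h at 37°C. Triplicate.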

Pseudomonas aeruginosa [3] = assay: Antimicrobial activity against Pseudomonas aeruginosa isolate 13 obtained from cystic fibrosis patients after 16 to 20 hrs by broth microdilution method in presence of 120 uM carbonyl cyanide m-chlorophenyl-hydrazone; how it was run: as §1
Pseudomonas aeruginosa [4] = assay: Antimicrobial activity against Pseudomonas aeruginosa isolate 12 obtained from cystic fibrosis patients after 16 to 20 hrs by broth microdilution method in presence of 120 uM carbonyl cyanide m-chlorophenyl-hydrazone; how it was run: as §1
Pseudomonas aeruginosa [5] = assay: Antimicrobial activity against Pseudomonas aeruginosa isolate 18 obtained from cystic fibrosis patients after 16 to 20 hrs by broth microdilution method in presence of 120 uM carbonyl cyanide m-chlorophenyl-hydrazone
How it was run: (§3)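 CLSI broth microdilution in Mueller-Hinton broth with serial antibiotic dilutions. CCCP was added from a 10 mM DMSO stock to 120 μM final, then the bacterial culture was added as inoculum (about 10^4 cells from OD600 0.5 starter cultures). MIC was the lowest concentration preventing growth after 16 to 20 h at 37°C, run in triplicate.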

Pseudomonas aeruginosa [6] = assay: Antimicrobial activity against Pseudomonas aeruginosa isolate 17 obtained from cystic fibrosis patients after 16 to 20 hrs by broth microdilution method in presence of 120 uM carbonyl cyanide m-chlorophenyl-hydrazone; how it was run: as §3
Pseudomonas aeruginosa [7] = assay: Antimicrobial activity against Pseudomonas aeruginosa isolate 16 obtained from cystic fibrosis patients after 16 to 20 hrs by broth microdilution method; how it was run: as §2
Pseudomonas aeruginosa [8] = assay: Antimicrobial activity against Pseudomonas aeruginosa isolate 13 obtained from cystic fibrosis patients after 16 to 20 hrs by broth microdilution method; how it was run: as §2
Pseudomonas aeruginosa [9] = assay: Antimicrobial activity against Pseudomonas aeruginosa isolate 9 obtained from cystic fibrosis patients after 16 to 20 hrs by broth microdilution method
How it was run: (§4)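 CLSI broth microdilution in Mueller-Hinton broth, serial 2-fold antibiotic dilutions. Inoculum about 10^4 cells per well, taken from starter cultures grown to OD600 0.5. MIC was the lowest antibiotic concentration preventing growth after 16 to 20 h at 37°C. Each MIC was determined in triplicate.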

Pseudomonas aeruginosa [10] = assay: Antimicrobial activity against Pseudomonas aeruginosa isolate 10 obtained from cystic fibrosis patients after 16 to 20 hrs by broth microdilution method in presence of 120 uM carbonyl cyanide m-chlorophenyl-hydrazone; how it was run: as §1
Pseudomonas aeruginosa [11] = assay: Antimicrobial activity against Pseudomonas aeruginosa isolate 15 obtained from cystic fibrosis patients after 16 to 20 hrs by broth microdilution method in presence of 120 uM carbonyl cyanide m-chlorophenyl-hydrazone; how it was run: as §1
Pseudomonas aeruginosa [12] = assay: Antimicrobial activity against Pseudomonas aeruginosa isolate 7 obtained from cystic fibrosis patients after 16 to 20 hrs by broth microdilution method; how it was run: as §4
Pseudomonas aeruginosa [13] = assay: Antimicrobial activity against Pseudomonas aeruginosa isolate 18 obtained from cystic fibrosis patients after 16 to 20 hrs by broth microdilution method; how it was run: as §4
Pseudomonas aeruginosa [14] = assay: Antimicrobial activity against Pseudomonas aeruginosa isolate 5 obtained from cystic fibrosis patients after 16 to 20 hrs by broth microdilution method in presence of 120 uM carbonyl cyanide m-chlorophenyl-hydrazone; how it was run: as §3
Pseudomonas aeruginosa [15] = assay: Antimicrobial activity against Pseudomonas aeruginosa isolate 14 obtained from cystic fibrosis patients after 16 to 20 hrs by broth microdilution method; how it was run: as §2
Pseudomonas aeruginosa [16] = assay: Antimicrobial activity against Pseudomonas aeruginosa isolate 3 obtained from cystic fibrosis patients after 16 to 20 hrs by broth microdilution method in presence of 120 uM carbonyl cyanide m-chlorophenyl-hydrazone; how it was run: as §3
Pseudomonas aeruginosa [17] = assay: Antimicrobial activity against Pseudomonas aeruginosa isolate 9 obtained from cystic fibrosis patients after 16 to 20 hrs by broth microdilution method in presence of 120 uM carbonyl cyanide m-chlorophenyl-hydrazone; how it was run: as §3
Pseudomonas aeruginosa [18] = assay: Antimicrobial activity against Pseudomonas aeruginosa isolate 15 obtained from cystic fibrosis patients after 16 to 20 hrs by broth microdilution method; how it was run: as §2
Pseudomonas aeruginosa [19] = assay: Antimicrobial activity against Pseudomonas aeruginosa isolate 3 obtained from cystic fibrosis patients after 16 to 20 hrs by broth microdilution method; how it was run: as §4
Pseudomonas aeruginosa [20] = assay: Antimicrobial activity against Pseudomonas aeruginosa isolate 14 obtained from cystic fibrosis patients after 16 to 20 hrs by broth microdilution method in presence of 120 uM carbonyl cyanide m-chlorophenyl-hydrazone; how it was run: as §1
Pseudomonas aeruginosa [21] = assay: Antimicrobial activity against Pseudomonas aeruginosa isolate 11 obtained from cystic fibrosis patients after 16 to 20 hrs by broth microdilution method in presence of 120 uM carbonyl cyanide m-chlorophenyl-hydrazone; how it was run: as §1
Pseudomonas aeruginosa [22] = assay: Antimicrobial activity against Pseudomonas aeruginosa isolate 2 obtained from cystic fibrosis patients after 16 to 20 hrs by broth microdilution method; how it was run: as §4
Pseudomonas aeruginosa [23] = assay: Antimicrobial activity against Pseudomonas aeruginosa isolate 17 obtained from cystic fibrosis patients after 16 to 20 hrs by broth microdilution method; how it was run: as §4
Pseudomonas aeruginosa [24] = assay: Antimicrobial activity against Pseudomonas aeruginosa isolate 4 obtained from cystic fibrosis patients after 16 to 20 hrs by broth microdilution method in presence of 120 uM carbonyl cyanide m-chlorophenyl-hydrazone; how it was run: as §3
Pseudomonas aeruginosa [25] = assay: Antimicrobial activity against Pseudomonas aeruginosa isolate 11 obtained from cystic fibrosis patients after 16 to 20 hrs by broth microdilution method; how it was run: as §2
Pseudomonas aeruginosa [26] = assay: Antimicrobial activity against Pseudomonas aeruginosa isolate 7 obtained from cystic fibrosis patients after 16 to 20 hrs by broth microdilution method in presence of 120 uM carbonyl cyanide m-chlorophenyl-hydrazone; how it was run: as §3
Pseudomonas aeruginosa [27] = assay: Antimicrobial activity against Pseudomonas aeruginosa isolate 6 obtained from cystic fibrosis patients after 16 to 20 hrs by broth microdilution method; how it was run: as §4
Pseudomonas aeruginosa [28] = assay: Antimicrobial activity against Pseudomonas aeruginosa isolate 1 obtained from cystic fibrosis patients after 16 to 20 hrs by broth microdilution method; how it was run: as §2
Pseudomonas aeruginosa [29] = assay: Antimicrobial activity against Pseudomonas aeruginosa isolate 2 obtained from cystic fibrosis patients after 16 to 20 hrs by broth microdilution method in presence of 120 uM carbonyl cyanide m-chlorophenyl-hydrazone; how it was run: as §3
Pseudomonas aeruginosa [30] = assay: Antimicrobial activity against Pseudomonas aeruginosa isolate 6 obtained from cystic fibrosis patients after 16 to 20 hrs by broth microdilution method in presence of 120 uM carbonyl cyanide m-chlorophenyl-hydrazone; how it was run: as §3
Pseudomonas aeruginosa [31] = assay: Antimicrobial activity against Pseudomonas aeruginosa isolate 5 obtained from cystic fibrosis patients after 16 to 20 hrs by broth microdilution method; how it was run: as §4
Pseudomonas aeruginosa [32] = assay: Antimicrobial activity against Pseudomonas aeruginosa isolate 4 obtained from cystic fibrosis patients after 16 to 20 hrs by broth microdilution method; how it was run: as §4
Pseudomonas aeruginosa [33] = assay: Antimicrobial activity against Pseudomonas aeruginosa isolate 8 obtained from cystic fibrosis patients after 16 to 20 hrs by broth microdilution method in presence of 120 uM carbonyl cyanide m-chlorophenyl-hydrazone; how it was run: as §3
Pseudomonas aeruginosa [34] = assay: Antimicrobial activity against Pseudomonas aeruginosa isolate 1 obtained from cystic fibrosis patients after 16 to 20 hrs by broth microdilution method in presence of 120 uM carbonyl cyanide m-chlorophenyl-hydrazone; how it was run: as §1
Pseudomonas aeruginosa [35] = assay: Antimicrobial activity against Pseudomonas aeruginosa isolate 8 obtained from cystic fibrosis patients after 16 to 20 hrs by broth microdilution method; how it was run: as §4
Pseudomonas aeruginosa [36] = assay: Antimicrobial activity against Pseudomonas aeruginosa isolate 10 obtained from cystic fibrosis patients after 16 to 20 hrs by broth microdilution method; how it was run: as §2

SMILES: O=C(N[C@H](CO)[C@H](O)c1ccc([N+](=O)[O-])cc1)C(Cl)Cl [CHLORAMPHENICOL]
- MIC (Pseudomonas aeruginosa [1]): 8 µg/mL
- MIC (Pseudomonas aeruginosa [2]): 8 µg/mL (≈ 24.8 µM)
- MIC (Pseudomonas aeruginosa [3]): 8 µg/mL
- MIC (Pseudomonas aeruginosa [4]): 8 µg/mL
- MIC (Pseudomonas aeruginosa [5]): 32 µg/mL
- MIC (Pseudomonas aeruginosa [6]): 8 µg/mL
- MIC (Pseudomonas aeruginosa [7]): 8 µg/mL (≈ 24.8 µM)
- MIC (Pseudomonas aeruginosa [8]): 32 µg/mL (≈ 99 µM)
- MIC (Pseudomonas aeruginosa [9]): 16 µg/mL (≈ 49.5 µM)
- MIC (Pseudomonas aeruginosa [10]): 8 µg/mL
- MIC (Pseudomonas aeruginosa [11]): 8 µg/mL
- MIC (Pseudomonas aeruginosa [12]): 8 µg/mL (≈ 24.8 µM)
- MIC (Pseudomonas aeruginosa [13]): 32 µg/mL (≈ 99 µM)
- MIC (Pseudomonas aeruginosa [14]): 32 µg/mL
- MIC (Pseudomonas aeruginosa [15]): 16 µg/mL (≈ 49.5 µM)
- MIC (Pseudomonas aeruginosa [16]): 64 µg/mL
- MIC (Pseudomonas aeruginosa [17]): 16 µg/mL
- MIC (Pseudomonas aeruginosa [18]): 8 µg/mL (≈ 24.8 µM)
- MIC (Pseudomonas aeruginosa [19]): 256 µg/mL (≈ 792 µM)
- MIC (Pseudomonas aeruginosa [20]): 8 µg/mL
- MIC (Pseudomonas aeruginosa [21]): 32 µg/mL
- MIC (Pseudomonas aeruginosa [22]): 256 µg/mL (≈ 792 µM)
- MIC (Pseudomonas aeruginosa [23]): 8 µg/mL (≈ 24.8 µM)
- MIC (Pseudomonas aeruginosa [24]): 32 µg/mL
- MIC (Pseudomonas aeruginosa [25]): 32 µg/mL (≈ 99 µM)
- MIC (Pseudomonas aeruginosa [26]): 8 µg/mL
- MIC (Pseudomonas aeruginosa [27]): 8 µg/mL (≈ 24.8 µM)
- MIC (Pseudomonas aeruginosa [28]): 256 µg/mL (≈ 792 µM)
- MIC (Pseudomonas aeruginosa [29]): 256 µg/mL
- MIC (Pseudomonas aeruginosa [30]): 8 µg/mL
- MIC (Pseudomonas aeruginosa [31]): 32 µg/mL (≈ 99 µM)
- MIC (Pseudomonas aeruginosa [32]): 32 µg/mL (≈ 99 µM)
- MIC (Pseudomonas aeruginosa [33]): 32 µg/mL
- MIC (Pseudomonas aeruginosa [34]): 64 µg/mL
- MIC (Pseudomonas aeruginosa [35]): 32 µg/mL (≈ 99 µM)
- MIC (Pseudomonas aeruginosa [36]): 32 µg/mL (≈ 99 µM)

SMILES: CN(C)[C@@H]1C(O)=C(C(N)=O)C(=O)[C@@]2(O)C(O)=C3C(=O)c4c(O)cccc4[C@@](C)(O)[C@H]3C[C@@H]12 [TETRACYCLINE]
- MIC (Pseudomonas aeruginosa [1]): 8 µg/mL
- MIC (Pseudomonas aeruginosa [2]): 8 µg/mL (≈ 18 µM)
- MIC (Pseudomonas aeruginosa [3]): 8 µg/mL
- MIC (Pseudomonas aeruginosa [4]): 8 µg/mL
- MIC (Pseudomonas aeruginosa [5]): 8 µg/mL
- MIC (Pseudomonas aeruginosa [6]): 8 µg/mL
- MIC (Pseudomonas aeruginosa [7]): 8 µg/mL (≈ 18 µM)
- MIC (Pseudomonas aeruginosa [8]): 8 µg/mL (≈ 18 µM)
- MIC (Pseudomonas aeruginosa [9]): 8 µg/mL (≈ 18 µM)
- MIC (Pseudomonas aeruginosa [10]): 8 µg/mL
- MIC (Pseudomonas aeruginosa [11]): 8 µg/mL
- MIC (Pseudomonas aeruginosa [12]): 8 µg/mL (≈ 18 µM)
- MIC (Pseudomonas aeruginosa [13]): 16 µg/mL (≈ 36 µM)
- MIC (Pseudomonas aeruginosa [14]): 8 µg/mL
- MIC (Pseudomonas aeruginosa [15]): 8 µg/mL (≈ 18 µM)
- MIC (Pseudomonas aeruginosa [16]): 8 µg/mL
- MIC (Pseudomonas aeruginosa [17]): 8 µg/mL
- MIC (Pseudomonas aeruginosa [18]): 8 µg/mL (≈ 18 µM)
- MIC (Pseudomonas aeruginosa [19]): 8 µg/mL (≈ 18 µM)
- MIC (Pseudomonas aeruginosa [20]): 8 µg/mL
- MIC (Pseudomonas aeruginosa [21]): 8 µg/mL
- MIC (Pseudomonas aeruginosa [22]): 8 µg/mL (≈ 18 µM)
- MIC (Pseudomonas aeruginosa [23]): 8 µg/mL (≈ 18 µM)
- MIC (Pseudomonas aeruginosa [24]): 8 µg/mL
- MIC (Pseudomonas aeruginosa [25]): 8 µg/mL (≈ 18 µM)
- MIC (Pseudomonas aeruginosa [26]): 8 µg/mL
- MIC (Pseudomonas aeruginosa [27]): 8 µg/mL (≈ 18 µM)
- MIC (Pseudomonas aeruginosa [28]): 8 µg/mL (≈ 18 µM)
- MIC (Pseudomonas aeruginosa [29]): 8 µg/mL
- MIC (Pseudomonas aeruginosa [30]): 8 µg/mL
- MIC (Pseudomonas aeruginosa [31]): 8 µg/mL (≈ 18 µM)
- MIC (Pseudomonas aeruginosa [32]): 8 µg/mL (≈ 18 µM)
- MIC (Pseudomonas aeruginosa [33]): 8 µg/mL
- MIC (Pseudomonas aeruginosa [34]): 8 µg/mL
- MIC (Pseudomonas aeruginosa [35]): 16 µg/mL (≈ 36 µM)
- MIC (Pseudomonas aeruginosa [36]): 8 µg/mL (≈ 18 µM)
